Bioassay records from PubChem BioAssay.
Only some compounds are listed: those with a hit (about 2.3% of all), similar ones and a draw of the others.
PLC-gamma1 inh = blocks human PLC-gamma1 enzyme activity; purified PLC-gamma1, fluorogenic substrate, fluorescence; 370,000 compounds, 0.84% hits; P19174; inhibition, % at 12.2 µM; in the data active = inhibition above about 9.5%
ADAM17 inh = inhibits human ADAM17. P78536. recombinant ADAM17, EDANS/DABCYL FRET peptide cleavage. inhibition, % at 6.95 µM. 370,000 compounds, 0.83% hits. AID 720648;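 active = inhibition above the mean of compounds lying between control limits plus 3 SD, set per campaign, cut at about 8.5% in these data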;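 note: 0% = DMSO-only wells as the low control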
DDE Tn6 FP inh = inhibitors of Tn6 peptide binding to human fibrin DD(E); inhibition, % at 8.3 µM; Fibrin DD(E) TRITC-Tn6 fluorescence polarization displacement; 370,000 compounds, 0.21% hits;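 active = inhibition above a per-campaign cutoff: mean of compounds within control limits plus 3 SD, cut at about 15% in these data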;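 note: 0% = median of all compound wells on the plate and 100% = blocking peptide control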
Tn7 DDE FP = DD(E)-Tn7 binding inhibition, primary FP screen; 370,000 compounds, 0.13% hits; inhibition, % at 8.3 µM; FP displacement of FITC-Tn7 peptide from fibrin DD(E); 0% = median of compound wells per plate; AID 720508; P02675;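 active = inhibition above the mean of compounds falling within the control limits plus 3 SD of them, cut at about 14% in these data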;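 note: 0% = plate median of compound wells and 100% = 10 µM Aha-Tn7 peptide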
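Assay system: Human fibrin DD(E) protein | Medium: Tris buffer with calcium and detergent, pH 7.8 | Reagent: 0.1 µM fluorescent Tn7 | Compound dosing: Single point at 8.3 µM | Times: 10 min preincubation, 3 h with tracer, room temperature | Detection: Fluorescence polarization of the labelled Tn7 tracer | Controls: Aha-Tn7 high control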
PLC-beta3 inh = blocks human PLC-beta3 enzyme activity; Purified PLC-beta3, fluorogenic substrate, fluorescence; Q01970; 370,000 compounds, 0.18% hits; inhibition, % at 12.2 µM;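 note: 0% = median of compound wells on plate and 100% = full blocker control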
ADAM10 inh = ADAM10 inhibition, QFRET primary screen | 370,000 compounds, 0.62% hits | recombinant ADAM10, EDANS/DABCYL FRET peptide cleavage, 3 h | inhibition, % at 7 µM | O14672;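 active = inhibition above a per-campaign cutoff equal to the mean of compounds falling between control-based bounds plus 3 SD, cut at about 20% in these data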;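 note: 0% = DMSO wells while the 100% control is not disclosed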
PLCgamma1 ctr = PLC-gamma1 inhibition, counter-screen for PLC-beta3 hits | shares compounds with PLC-gamma1 inh | purified PLC-gamma1, fluorogenic substrate, fluorescence | inhibition, % at 12.3 µM | 3,300 compounds, 3.1% hits | AID 743258; in the data active = inhibition above about 9.5%
PLCbeta3 conf = confirmation of human PLC-beta3 inhibitors. inhibition, % at 12.3 µM. 3,300 compounds, 1% hits. shares compounds with PLC-gamma1 inh. AID 743261. purified PLC-beta3, fluorogenic substrate fluorescence
Starred values were filed as active, the others as inactive; i = inactive; / = not tested or not shown. Cut-off read from the data, not from the text of the source, unless noted: active = inhibition above about 11%; inactive = the rest.

SMILES	PLC-gamma1 inh	ADAM17 inh	DDE Tn6 FP inh	Tn7 DDE FP	PLC-beta3 inh	ADAM10 inh	PLCgamma1 ctr	PLCbeta3 conf
O=C(COC(=O)c1cccs1)NCc1ccc2c(c1)OCO2	10*	5	3	2	2	6	-6	-3
O=C(Nc1ccc(Br)cc1)OC1CC2CC1[C@H]1CCCCN1[C@H]2Cc1ccccc1 (some centres undefined)	-5	0	0	1	-3	-2	/	/
CCc1ccccc1NC(=O)CN(C)C(=O)COC(=O)c1cccnc1Cl	10*	7	3	-5	-1	-8	-6	0
COC(=O)C1CN(Cc2cn(Cc3ccc(OC)cc3)nn2)CCS(=O)(=O)N1Cc1ccc(F)cc1 (centres undefined)	-1	0	-3	4	3	1	/	/
C=CCC[C@@H](Cc1ccc(F)cc1)C(=O)OC[C@@H](Cc1c[nH]c2ccccc12)NC(=O)[C@H](CC=C)CC(=O)N[C@H](CO)Cc1ccccc1	1	3	1	-1	1	0	/	/
Cc1[nH]c2ccccc2c1N=Nc1cc(C(=O)O)cc(C(=O)O)c1	11*	1	-1	-3	-4	-3	-2	1
O=C(Nc1ccc2c(c1)OCO2)c1cccc(S(=O)(=O)N2CCCC2)c1	6	7	-1	-8	11*	10	-4	1
CNC(=O)C(=O)Nc1c(C)cc(C)cc1C	7	7	-5	-3	12*	10	-7	-5
C=CCN1C(=O)[C@@H](CC(=O)NCc2ccccc2)[C@]2(C(=O)OCC)CCCCC/C=C/12	-3	-3	-5	7	1	-9	/	/
Cc1ccc(S(=O)(=O)CCC(=O)Nc2nc(-c3ccncc3)cs2)cc1	13*	-4	9	2	-6	-2	3	-6
C=CCn1c(-c2csc(-c3ccc(Cl)cc3)n2)n[nH]c1=S	9.8*	3	8	4	8	14	-11	-10
COc1ccc(N(CC(=O)Nc2cc(Cl)ccc2C)S(=O)(=O)c2c(C)n[nH]c2C)cc1	13*	3	-7	3	-3	16	3	4
O=S(=O)(Nc1cccc(-c2cn3cccnc3n2)c1)c1ccccc1	-469	i	-9	2	-468	i	/	/
COc1cccc(-c2nnc3n2N=C(c2ccc(Cl)cc2)CS3)c1	0	-3	-4	5	3	-7	/	/
Nc1[nH]c(C(=O)c2ccccc2)c(-c2ccc(Cl)cc2)c1C(=O)c1c[nH]c2ccccc12	-10	-4	0	6	-13	-12	/	/
Nc1nc(NCc2ccco2)nc(Nc2ccccc2)c1[N+](=O)[O-]	6	1	9	-10	0	11	/	/
Cc1c(NC(=O)C2CCCN(S(=O)(=O)c3c(C(C)C)cc(C(C)C)cc3C(C)C)C2)c(=O)n(-c2ccccc2)n1C (centres undefined)	2	1	1	0	2	2	/	/
COc1cccc(/C=C2\CC3(OC(=O)c4ccco4)CCCN2C3)c1 (centres undefined)	1	0	-6	-3	-4	2	/	/
CCOC(=O)Cc1nc(N2CCN(CCN)CC2)c2c(C)c(C(=O)OCC)sc2n1	-15	-64	0	3	-22	-227	/	/
O=C(Nc1ccc(F)c(Cl)c1)c1nsc(Cl)c1Cl	11*	6	2	-5	6	1	-9	-8
CCOc1ccc(N2CC(C(=O)Nc3nnc(Cc4ccc(OC)cc4)s3)CC2=O)cc1 (centres undefined)	16*	-1	-2	9	-2	-1	-6	-4
O=C(CSc1nc(=O)n(CCN2CCOCC2)c2c1CCCC2)Nc1cccc([N+](=O)[O-])c1	3	-3	-9	1	19*	-6	-3	-2
COc1cc(-c2nnc(SCC3(c4ccccc4)OCCO3)o2)cc(OC)c1OC	12*	1	-7	-1	-1	4	-4	0
N/C(=N\OC(=O)CCCc1ccccc1)c1cccnc1	7	6	-2	-9	12*	11	-8	-4
Cc1cc(-c2nnc(SCCC(=O)Nc3ccccc3)o2)no1	-1	1	0	-2	-4	-6	/	/
SMILES	PLC-gamma1 inh	ADAM17 inh	DDE Tn6 FP inh	Tn7 DDE FP	PLC-beta3 inh	ADAM10 inh	PLCgamma1 ctr	PLCbeta3 conf
Cc1ccc2c(c1)c(N=Nc1cccc(C(=O)O)c1)c(O)n2C	13*	2	2	1	1	2	-8	-8
NS(=O)(=O)c1ccc(N/N=C/c2ccc(O)cc2O)c([N+](=O)[O-])c1	10*	-4	-15	1	3	1	12*	13*
CC(C)CC(NC(=O)C1CCCN1C(=O)OC(C)(C)C)C(=O)NCC(N)=O (centres undefined)	7	6	0	-2	14*	9	-2	2
CCOC(=O)c1cccc(S(=O)(=O)N2CCCC2)c1	10*	5	-5	-11	9	9	-8	-1
COc1ccc2c(c1)CCCN2C(=O)C1CCCN(S(=O)(=O)c2cccc3cccnc23)C1 (centres undefined)	-1	-8	-1	6	-5	-10	/	/
CCCCc1c(-c2ccccc2OC)ncn1Cc1cc(F)cc(F)c1	-2	-6	2	4	-6	-3	/	/
C[C@@H]1CC=C[C@H]2[C@H]1C(=O)N(Cc1ccccc1)[C@H]2c1ccc(-c2ccc(F)cc2)cc1F	0	-5	-4	2	-4	-8	/	/
CCOC(=O)C(NC(=O)c1ccccc1)(N1CCOCC1)C(F)(F)F (centres undefined)	10*	1	8	-4	4	-1	-3	-3
COC(=O)c1ccc(CNCC(O)COc2ccc(-c3ccccc3)cc2)cc1 (centres undefined)	1	3	7	-1	-5	-1	/	/
CCc1cccc2c1NC1(CCCC1)CC2C (centres undefined)	10*	-1	1	0	4	8	4	-4
O=C(c1ccc(CS(=O)Cc2ccc(Cl)cc2)o1)N1CCN(c2ccc(F)cc2)CC1 (centres undefined)	9.5*	8	-1	-7	-4	6	-2	-2
CCOc1ccc(/C=C/C(=O)Nc2ccc(OC)cc2[N+](=O)[O-])cc1	7	5	-1	2	11*	4	-24	-21
Clc1ccc(CSc2nnc(NC3=NCCCCC3)s2)cc1	5	5	-1	3	11*	9	-3	2
CC(C)(C)c1ccc(OC(=O)c2ccc3snnc3c2)cc1	10*	6	-8	-3	2	11	0	4
